Test results as given in ChEMBL document CHEMBL4402547, “Synthesis and Pharmacological Characterization of Conformationally Restricted Retigabine Analogues as Novel Neuronal Kv7 Channel Activators” (J Med Chem, 2020).
Activity calls are given as the source filed them. No cut-off for these calls is given here.

How the values were obtained:
[1] = target: Voltage-gated potassium channel, KQT; KCNQ2(Kv7.2)/KCNQ3(Kv7.3) (Homo sapiens, UniProt O43525+O43526); assay: Activation of human Kv7.2/Kv7.3 expressed in CHO cells assessed as increase in channel current amplitude by whole cell patch clamp electrophysiology assay; assay type: cell-based
Chain of Voltage-gated potassium channel, KQT; KCNQ2(Kv7.2)/KCNQ3(Kv7.3) (O43526 whole entry): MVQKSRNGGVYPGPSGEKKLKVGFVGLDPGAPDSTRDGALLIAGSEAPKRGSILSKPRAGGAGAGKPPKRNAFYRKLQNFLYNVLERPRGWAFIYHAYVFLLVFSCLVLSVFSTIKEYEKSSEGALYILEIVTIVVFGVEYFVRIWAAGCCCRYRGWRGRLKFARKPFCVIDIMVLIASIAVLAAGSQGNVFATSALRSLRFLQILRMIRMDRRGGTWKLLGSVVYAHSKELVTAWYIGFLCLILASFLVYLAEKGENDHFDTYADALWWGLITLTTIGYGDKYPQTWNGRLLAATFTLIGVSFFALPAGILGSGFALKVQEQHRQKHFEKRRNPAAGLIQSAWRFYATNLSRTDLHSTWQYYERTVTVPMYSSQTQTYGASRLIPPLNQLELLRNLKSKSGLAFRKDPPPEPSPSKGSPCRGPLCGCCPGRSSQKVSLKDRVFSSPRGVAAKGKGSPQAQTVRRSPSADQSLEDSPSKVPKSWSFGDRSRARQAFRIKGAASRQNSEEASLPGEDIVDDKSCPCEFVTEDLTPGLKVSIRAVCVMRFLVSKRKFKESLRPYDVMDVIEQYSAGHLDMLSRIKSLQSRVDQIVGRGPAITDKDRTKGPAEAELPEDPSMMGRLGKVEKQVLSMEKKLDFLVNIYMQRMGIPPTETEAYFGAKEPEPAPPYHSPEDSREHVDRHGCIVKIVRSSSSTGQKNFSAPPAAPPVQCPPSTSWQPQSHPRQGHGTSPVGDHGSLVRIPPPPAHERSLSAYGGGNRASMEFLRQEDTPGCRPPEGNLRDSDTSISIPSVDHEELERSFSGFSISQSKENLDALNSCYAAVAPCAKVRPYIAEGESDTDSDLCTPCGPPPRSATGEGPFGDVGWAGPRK
Chain of Voltage-gated potassium channel, KQT; KCNQ2(Kv7.2)/KCNQ3(Kv7.3) (O43525 whole entry): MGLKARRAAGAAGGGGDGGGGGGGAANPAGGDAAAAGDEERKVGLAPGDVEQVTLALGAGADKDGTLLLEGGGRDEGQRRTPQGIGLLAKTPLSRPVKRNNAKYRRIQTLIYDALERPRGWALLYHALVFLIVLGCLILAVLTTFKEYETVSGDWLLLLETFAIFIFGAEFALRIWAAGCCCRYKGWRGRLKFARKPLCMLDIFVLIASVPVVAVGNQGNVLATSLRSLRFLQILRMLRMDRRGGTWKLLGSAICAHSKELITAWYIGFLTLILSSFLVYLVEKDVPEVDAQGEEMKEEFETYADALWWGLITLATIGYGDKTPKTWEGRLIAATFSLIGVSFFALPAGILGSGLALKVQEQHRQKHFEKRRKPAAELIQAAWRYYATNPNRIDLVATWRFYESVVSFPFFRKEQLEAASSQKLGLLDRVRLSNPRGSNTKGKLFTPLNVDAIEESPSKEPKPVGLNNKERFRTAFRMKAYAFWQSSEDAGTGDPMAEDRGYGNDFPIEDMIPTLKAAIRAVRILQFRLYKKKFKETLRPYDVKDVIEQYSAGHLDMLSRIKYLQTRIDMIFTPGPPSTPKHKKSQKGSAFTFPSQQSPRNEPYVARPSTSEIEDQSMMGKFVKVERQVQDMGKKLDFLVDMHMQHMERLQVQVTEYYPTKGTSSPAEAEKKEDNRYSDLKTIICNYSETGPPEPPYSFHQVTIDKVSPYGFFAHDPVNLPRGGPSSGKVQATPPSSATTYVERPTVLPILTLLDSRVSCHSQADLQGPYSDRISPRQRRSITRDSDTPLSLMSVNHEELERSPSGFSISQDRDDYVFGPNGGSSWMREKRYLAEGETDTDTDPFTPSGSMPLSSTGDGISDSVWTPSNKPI
Procedure, shortened: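 Human Kv7.2 plus Kv7.3 cDNAs co-transfected into CHO cells; whole-cell patch clamp at 20–22°C, extracellular solution pH 7.4. Drug applied at 0.01–10 μM to test concentration-dependent current increase.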

[2] = target: T1, Potassium voltage-gated channel subfamily KQT member 4 (Homo sapiens, UniProt P56696); assay: Activation of human Kv7.4 expressed in CHO cells assessed as increase in channel current amplitude by whole cell patch clamp electrophysiology assay; assay type: cell-based
T1 sequence (P56696 whole entry): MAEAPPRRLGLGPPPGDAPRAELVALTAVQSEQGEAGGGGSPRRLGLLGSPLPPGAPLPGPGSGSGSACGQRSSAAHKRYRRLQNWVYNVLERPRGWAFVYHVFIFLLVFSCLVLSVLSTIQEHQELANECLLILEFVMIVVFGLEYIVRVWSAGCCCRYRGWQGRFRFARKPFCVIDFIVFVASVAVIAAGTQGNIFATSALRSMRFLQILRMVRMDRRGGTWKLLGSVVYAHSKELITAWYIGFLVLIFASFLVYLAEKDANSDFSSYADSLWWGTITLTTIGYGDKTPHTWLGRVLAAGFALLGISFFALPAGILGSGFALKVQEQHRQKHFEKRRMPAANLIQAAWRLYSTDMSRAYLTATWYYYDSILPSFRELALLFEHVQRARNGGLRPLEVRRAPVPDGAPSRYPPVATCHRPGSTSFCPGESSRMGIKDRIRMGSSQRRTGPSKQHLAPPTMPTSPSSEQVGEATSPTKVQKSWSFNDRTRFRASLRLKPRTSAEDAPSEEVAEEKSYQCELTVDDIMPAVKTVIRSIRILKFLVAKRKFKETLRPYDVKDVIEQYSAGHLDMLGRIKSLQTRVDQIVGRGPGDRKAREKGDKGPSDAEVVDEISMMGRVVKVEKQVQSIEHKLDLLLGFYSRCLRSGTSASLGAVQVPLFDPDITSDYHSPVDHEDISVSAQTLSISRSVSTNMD

[3] = target: T2, Potassium voltage-gated channel subfamily KQT member 2 (Homo sapiens, UniProt O43526); assay: Activation of human Kv7.2 expressed in CHO cells assessed as increase in channel current amplitude by whole cell patch clamp electrophysiology assay; assay type: cell-based
T2 sequence (O43526 whole entry): as the sequence (O43526 whole entry) above

[4] = target: T3, Potassium voltage-gated channel subfamily KQT member 1 (Homo sapiens, UniProt P51787); assay: Activation of human Kv7.1 expressed in CHO cells assessed as channel current amplitude at 10 uM measured at holding potential of +20 mV and -40 mV by whole cell patch clamp electrophysiology assay; assay type: cell-based
T3 sequence (P51787 whole entry): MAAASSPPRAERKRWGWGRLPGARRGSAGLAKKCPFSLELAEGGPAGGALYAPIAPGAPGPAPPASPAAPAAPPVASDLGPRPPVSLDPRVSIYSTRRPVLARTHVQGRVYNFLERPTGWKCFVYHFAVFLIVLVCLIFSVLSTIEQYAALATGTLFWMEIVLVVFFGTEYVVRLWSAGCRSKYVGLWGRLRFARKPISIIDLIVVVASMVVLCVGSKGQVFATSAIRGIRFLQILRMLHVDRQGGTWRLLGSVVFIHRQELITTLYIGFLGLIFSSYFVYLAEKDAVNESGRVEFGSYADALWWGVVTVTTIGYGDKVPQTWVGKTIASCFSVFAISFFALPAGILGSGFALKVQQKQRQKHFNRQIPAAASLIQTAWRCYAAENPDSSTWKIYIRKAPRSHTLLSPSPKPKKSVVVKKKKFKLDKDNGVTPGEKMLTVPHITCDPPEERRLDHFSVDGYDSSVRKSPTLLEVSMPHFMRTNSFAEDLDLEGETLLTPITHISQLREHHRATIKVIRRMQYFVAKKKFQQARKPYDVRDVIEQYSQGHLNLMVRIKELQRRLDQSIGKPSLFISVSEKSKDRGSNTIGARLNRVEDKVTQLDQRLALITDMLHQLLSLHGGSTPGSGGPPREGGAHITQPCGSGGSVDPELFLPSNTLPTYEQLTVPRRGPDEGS

[5] = target: T2, Potassium voltage-gated channel subfamily KQT member 2; assay: Activation of human Kv7.2 expressed in CHO cells assessed as leftward shift in half-activation voltage at 0.03 uM in constant voltage pulse by whole cell patch clamp electrophysiology assay; assay type: cell-based
Procedure, shortened: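 CHO cells transiently expressing human Kv7.2, whole-cell patch clamp at 20–22°C, pH 7.4 bath. Currents activated by constant voltage pulses before and after 0.03 μM drug. Normalized conductance/voltage curves fitted to a double Boltzmann function to obtain half-activation voltage (V1/2).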

[6] = Photostability of compound in pH 7.4 buffer assessed as formation of 4-fluorobenzaldehyde incubated for 6 hrs under visible light irradiation by HPLC analysis
[7] = Photostability of compound in pH 7.4 buffer assessed as metabolite with phenazinium-dimer formation incubated for 6 hrs under visible light irradiation by HPLC/MS/MS analysis
[8] = Photostability of compound in pH 7.4 buffer assessed as compound degradation at 100 ug/ml incubated for 6 hrs under UV-irradiation at wavelength of 365 and 264 nm by HPLC analysis
Procedure, shortened: (§1)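 Compound from DMSO stock diluted in pH 7.4 buffer to final 1 mM, 10 μM or 1 μM in 1 cm quartz cells, held at 37°C under UV lamp (365 and 264 nm) or artificial daylight D65 lamp; dark controls in foil at 37°C. Aliquots taken at set intervals; loss of parent by HPLC (C18, TFA water/acetonitrile gradient, 254 nm).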

[9] = Photostability of compound in pH 7.4 buffer assessed as compound degradation at 100 ug/ml incubated for 6 hrs under artificial daylight D65 lamp-irradiation by HPLC analysis relative to control; procedure, shortened: as §1
[10] = target: T2, Potassium voltage-gated channel subfamily KQT member 2; assay: Activation of human Kv7.2 expressed in CHO cells assessed as maximal steady-state increase in current amplitude at 10 uM measured within 10 secs at holding potential of -40 mV by whole cell patch clamp electrophysiology assay; assay type: cell-based
Procedure, shortened: (§2)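 Human Kv7.2 transiently expressed in CHO cells, whole-cell patch clamp at 20–22°C, pH 7.4 HEPES-buffered extracellular solution under constant perfusion. Cells held at -80 mV; 3-s ramps -80 to +20 mV with and without compound; current at -40 mV taken as drug/control amplitude ratio, followed over time during application and wash-out; mean ± SEM of ≥3 cells from ≥2 transfections.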

[11] = Photostability of compound in pH 7.4 buffer assessed as formation of 4-fluorobenzaldehyde incubated for 6 hrs under visible light irradiation by GCMS analysis
[12] = target: T2, Potassium voltage-gated channel subfamily KQT member 2; assay: Activation of human Kv7.2 expressed in CHO cells assessed as increase in current amplitude with fast ON kinetics measured at holding potential of -40 mV by whole cell patch clamp electrophysiology assay; assay type: cell-based; procedure, shortened: as §2
[13] = Photostability of compound in pH 7.4 buffer assessed as formation of ethyl (2,4-bis((4-fluorobenzyl)amino)phenyl)carbamate by measuring retention time of metabolite incubated for 6 hrs under visible light irradiation by HPLC/MS analysis

Compound | EC50 [1] | EC50 [2] | EC50 [3] | Activity [4] | V1/2 [5] | Drug metabolism [6] | Drug metabolism [7] | Drug degradation [8] | Drug degradation [9] | Activity [10] | Drug metabolism [11] | Activity [12] | Retention time [13]
CC(C)(C)CC(=O)Nc1ccc2c(ccn2Cc2ccc(C(F)(F)F)cc2)c1 | 0.34 µM | 0.08 µM | 0.63 µM | – | – | – | – | – | – | – | – | – | –
CCCCCCC(=O)Nc1ccc2c(ccn2Cc2ccc(C(F)(F)F)cc2)c1 | – | – | – | Not Active | 18 mV | – | – | – | – | – | – | – | –
CCOC(=O)Nc1ccc(NCc2ccc(F)cc2)cc1N [EZOGABINE] | – | – | – | Not Active | – | Metabolite detected | Metabolite detected | 5% | 47.3% | Active | Metabolite detected | Dose-dependent effect | 14.4 min
